# Hep lipid drop: inhibitors of hepatocyte lipid droplet formation, primary screen, imaging, high-throughput imaging, BODIPY stain | AML12 mouse hepatocytes, oleate lipid droplets | inhibition, % at 6.5 µM | 240,000 tested, 0.4% active;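 active = lipid droplet intensity inhibited by at least 50%, with more than 500 cells counted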
#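 Material – mouse AML12 hepatocyte cell line, fixed after treatment · Compound dosing – one dose, 6.5 µM compound · Times – compound with oleate, overnight · Measured by – Image-based BODIPY and DAPI two-channel analysis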
# LANA-H2B inh: blockers of LANA interaction with H2A/H2B – biochemical, FP readout, HTS, primary screen; Protein LANA1 (Human herpesvirus 8 type P (isolate GK18)), Q9QR71; cell-free LANA-H2A/H2B peptide, fluorescence polarization; inhibition, % (concentration not given with the values); 320,000 tested, 0.6% active; AID 2629, 2010; in the data active = inhibition mostly above about 10%, no sharp cut-off; inactive = mostly below about 6.7%
# GSK3B inh: human GSK3beta kinase inhibitors, primary screen, biochemical, cell-free homogeneous, HTS. Glycogen synthase kinase-3 beta (Homo sapiens), P49841. GST-GSK3beta kinase, ADP-Glo luminescence, 60 min; active compounds read low. activity score (negative = inhibition), % at 10 µM. 300,000 tested, 0.038% active;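 active = more than half of replicate wells score below -50%, meaning over 50% inhibition versus plate controls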;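 also: 0% = median DMSO wells and -100% = median GW8510 positive control wells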
#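 Test system: GST-fused GSK3beta enzyme, cell-free | Quantity: 1.6 ng GST-GSK3beta enzyme per well | Reagent: 25 µM ATP with peptide substrate | Schedule: 60 min enzyme reaction, room temperature | Signal: Luminescent ADP-Glo measurement of ADP formed | Read-out basis: Score relative to plate controls | Control set: DMSO and 20 µM GW8510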
# TAG inh: inhibitors of triacylglycerol accumulation, primary screen, cell-based, uHTS, fluorescence, H9c2 | 230,000 tested, 0.66% active | inhibition, % at 12.5 µM | AID 651582, 2012 | H9c2 cells, Nile Red lipid (TAG) fluorescence; cells loaded with 200 µM oleic acid;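 active = pattern-corrected inhibition of lipid staining of at least 50% with the nuclear-stain viability signal not falling by more than 50%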;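 also: 0% = DMSO wells and 100% = triacsin C control wells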
# GSK3A inh: blockers of GSK3A enzyme activity – biochemical, luminescence, cell-free homogeneous, HTS, primary screen; GSK-3 alpha kinase, ADP-Glo luminescence, 60 min; 320,000 tested, 0.1% active; inhibition, % at 10 µM; AID 2650, 2010; Glycogen synthase kinase-3 alpha (Homo sapiens), P49840;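 active = more than half of replicates show inhibition above 20%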;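 also: GST-tagged GSK-3 alpha with peptide substrate and 25 µM ATP; 0% = DMSO neutral wells and 100% = GW8510 positive control wells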
# STK33 inh: inhibitors of purified STK33 kinase, primary screen, biochemical, ADP-Glo luminescence, homogeneous, cell-free; Serine/threonine-protein kinase 33 (Homo sapiens), Q9BYT3; MBP phosphorylation; inhibition, % at 10 µM; 320,000 tested, 0.073% active;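 active = inhibition at or above 25%, using the most active replicate where run in duplicate; inactive = inhibition below 25%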
# Target sequence (Q9BYT3 whole entry, looked up): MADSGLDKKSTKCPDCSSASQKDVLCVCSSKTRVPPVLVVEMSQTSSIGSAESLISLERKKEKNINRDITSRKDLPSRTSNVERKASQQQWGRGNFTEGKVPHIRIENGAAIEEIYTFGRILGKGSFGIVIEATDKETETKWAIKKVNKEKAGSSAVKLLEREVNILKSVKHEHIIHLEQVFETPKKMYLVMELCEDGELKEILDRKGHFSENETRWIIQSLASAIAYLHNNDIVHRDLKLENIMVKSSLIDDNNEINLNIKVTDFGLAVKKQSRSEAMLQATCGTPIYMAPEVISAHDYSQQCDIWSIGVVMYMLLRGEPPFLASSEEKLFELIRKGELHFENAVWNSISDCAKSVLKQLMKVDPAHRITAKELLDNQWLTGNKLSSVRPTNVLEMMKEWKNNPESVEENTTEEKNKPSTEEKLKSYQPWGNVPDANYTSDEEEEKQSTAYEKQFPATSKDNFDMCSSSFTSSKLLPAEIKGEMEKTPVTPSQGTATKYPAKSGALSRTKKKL
# * = called active by the depositor; ? = inconclusive; . = no result given; + = active, no number; ! = a repeat was not active. This is a sample that favours compounds with a hit; in the whole collection about 1.3% have one here.
SMILES,Hep lipid drop,LANA-H2B inh,GSK3B inh,TAG inh,GSK3A inh,STK33 inh
CC(N)c1csc(NC(=O)c2cc(C(C)(C)C)nn2Cc2ccccc2)n1 (centres undefined),.,.,.,28,.,.
CN(C)c1ccc(CNn2cnnc2SCc2ccccc2F)cc1,16,-5,3,.,2,0
COc1ccc(Nc2nc3cc(-c4ccsc4)sc3c(=O)n2C)cc1OC,.,.,.,18,.,.
O=C(COc1ccccc1[N+](=O)[O-])N/N=C/c1ccc(O)cc1,-3,.,-51*,.,.,.
Cn1c(=O)c(=O)n(C)c2cc(S(=O)(=O)N3CCC(Cc4ccccc4)CC3)ccc21,.,13*,2,-9,-2,0
CCc1ccc(NC(=S)Nc2ccc3cn[nH]c3c2)cc1,-23,-5,0,.,19,31*
OC(CNc1nc(C(F)(F)F)nc2ccccc12)c1ccccc1 (centres undefined),-13,4,2,.,5,5
O=C(Nc1ccccc1-c1ccccc1)c1ccc(Br)o1,0,-5,1,-1,1,36*
O=C(COc1ccc(Br)cc1)N(Cc1nnc(-c2ccccc2Cl)o1)C1CC1,.,.,.,-28,.,.
COc1ccc(-c2csc(NC(=O)CSc3nnc(Nc4ccccc4C)s3)n2)cc1,?,-6,1,49,-1,0
C[C@H](NC(=O)c1ccccc1Cl)C(=O)OCc1cn2cc(Cl)ccc2n1,.,15*,.,-15,-2,0
COC(=O)c1ccc(-c2noc(CN(C)Cc3ccncc3C)n2)cc1,-3,-1,3,-2,-1,0
Cc1ccc(C2(c3ccccc3)NC(=O)N(CC(=O)NC3(C#N)CCCC3)C2=O)cc1C (centres undefined),.,+,.,11,-2,2
COc1cc(CN2CCC(Cc3ccccc3)CC2)cc([N+](=O)[O-])c1O,2,20*,-4,-2,1,1
CCCCCCCCCCCCCCCC[n+]1ccccc1,.,.,.,54*!,.,.
O=C(CCN1CCCCO1)N1CCCC(N2CCN(c3ccc(F)cc3)CC2)C1 (centres undefined),15,13*,-4,.,-2,-1
COc1ccc(N(CC(=O)Nc2cccc(N(C)S(C)(=O)=O)c2)S(=O)(=O)c2ccc(C)cc2)cc1,-5,-2,-4,-7,4,0
CCCCCCCCCCCCCCCC[N+](C)(C)CCN(Cc1ccc(OC)cc1)c1ncccn1,.,-12,.,121,23,43*
COc1cccc(C2CC(c3ccc(Cl)cc3)n3nc(N)nc3N2)c1 (centres undefined),.,+,-27,.,-2,-3
COc1cc(/C=N/NC(=O)c2ccc3ccccc3c2)ccc1Oc1ccc([N+](=O)[O-])cn1,56*,-1,1,22,0,0
CC1(C)C/C(=N\O)C(C(O)c2cccc([N+](=O)[O-])c2)C(C)(C)N1 (centres undefined),10,3,2,3,-2,-2
O=C(Cn1nc(Cc2cccnc2)c2ccccc2c1=O)Nc1cc(F)ccc1F,-9,-2,0,11,-1,0
CCc1ccc(/C=N/NC(=O)c2cc(-c3ccncc3)nc3ccccc23)s1,?,4,5,47,4,1
Cc1cccc(NC(=O)COC(=O)Cc2cccc(C(F)(F)F)c2)c1C,10,+,1,.,0,-1
NCc1cccc(CNc2ccc([N+](=O)[O-])cc2C(N)=O)c1,.,1,.,8,84*,1
SMILES,Hep lipid drop,LANA-H2B inh,GSK3B inh,TAG inh,GSK3A inh,STK33 inh
CCN(CC(=O)Nc1ccc(NC(C)=O)cc1)C(=O)c1ccc2c(c1)OCO2,.,22*,.,5,-2,-1
Oc1ccc(/C=N/NC(=S)Nc2cccnc2)c(O)c1O,-24,.,-4,1,.,.
C=CCOc1ccc(/C(O)=C2/C(=O)C(=O)N(CCCN3CCOCC3)C2c2ccc(OC)cc2)cc1 (centres undefined),-2,16*,.,-10,3,-1
Nc1nc(-c2ccc(Cl)cc2)nnc1-c1ccc(Br)cc1,1,5,-2,-9,-1,.
COc1ccc(S(=O)(=O)N2CCCCCC2)cc1C(=O)N(C)CCOc1ccccc1,.,-1,3,-3,0,-2
O=C(Nc1cccc(-c2cn3cccnc3n2)c1)c1ccco1,.,-4,-8,.,-2,9
O=C1c2ccccc2-c2onc3c(Oc4ccccc4)cc(O)c1c23,56*,.,.,.,.,.
CCCCN(C)CCCNC(=O)c1ccc2c(c1)N(CC)C(=O)c1ccccc1S2=O (centres undefined),2,1,2,.,-1,-1
CN(C)CCNc1nc2sc3c(c2c(=O)n1CCc1ccccc1)CCCCC3,-1,-4,-5,80*,-3,-1
CCN(CC)CCNC(=O)c1cc2c(-c3ccc(Cl)cc3)nn(C)c2s1,.,.,-7,65*,.,.
CC1(c2ccccc2)CC(C)(C)N(C(=O)C2CCCO2)c2ccccc21 (centres undefined),-16,-3,0,.,0,0
C[C@@H]1CN([C@H](C)CO)C(=O)c2cc(NC(=O)Nc3ccc4c(c3)OCO4)ccc2O[C@H]1CN(C)Cc1ccncc1,.,+,.,8,-3,-1
C=CCSc1nc2sc(C)c(C)c2c(=O)n1CC=C,-10,-1,0,-20,2,1
Nc1nc(N)c(Cc2ccc(Cl)cc2Cl)c(N)n1,7,32*,-2,54,0,-1
CCC(=O)Nc1nc2ccc(NC(=O)COc3ccccc3)cc2s1,1,2,1,0,0,-1
CCN1C(=O)/C(=C\c2cn(-c3ccccc3)nc2-c2cccnc2)SC1=S,-6,.,0,16,.,.
Cc1nc(C(=O)N2CCc3c([nH]c4ccccc34)C2c2ccccn2)cs1 (centres undefined),-11,0,3,-17,-3,0
CCCCn1c(SCC(=O)c2ccccc2)nc2ccsc2c1=O,1,1,1,.,-1,-2
OCCN(CCO)c1nc(N2CCCCC2)c2nc(N(CCO)CCO)nc(N3CCCCC3)c2n1,34,79*,.,1,.,.
O=C1/C(=C\c2ccc(Br)o2)SC(=Nc2ccccc2)N1c1ccccc1,.,-4,-7,18,-1,-1
CCC(C(=O)NCc1ccco1)n1nc(C)c2c(C)n(-c3ccccc3)nc2c1=O (centres undefined),12,4,-1,.,-2,-2
CN(Cc1c(C(=O)N/N=C/c2ccc(O)cc2)nnn1-c1nonc1N)C1CCCCC1,0,-5,0,.,60*,-1
